Columns and labels:
[1] = Half life in Sprague-Dawley rat model of bleomycin-induced pulmonary fibrosis at 2 mg/kg, iv by LC-MS/MS analysis; type: ADME, organism-based; conditions: in vivo
Outline: (§1)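 Male Sprague-Dawley rats with induced pulmonary fibrosis; single i.v. (2.0 mg kg⁻¹) or p.o. (5.0 mg kg⁻¹) administration. Plasma samples stored at −70 °C; the supernatant was analysed by LC-MS/MS for PK parameters.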

[2] = AUC(infinity) in Sprague-Dawley rat model of bleomycin-induced pulmonary fibrosis at 2 mg/kg, iv by LC-MS/MS analysis; type: ADME, organism-based; design: time infinity, dose 2 mg/kg, route iv; conditions: in vivo; outline: as §1
[3] = Half life in dog at 5 mg/kg, po by LC-MS/MS analysis; type: ADME, organism-based, Canis lupus familiaris; conditions: in vivo
[4] = Oral bioavailability in dog at 5 mg/kg by LC-MS/MS analysis; type: ADME, organism-based, Canis lupus familiaris; conditions: in vivo
[5] = AUClast in cynomolgus monkey at 5 mg/kg, po by LC-MS/MS analysis; type: ADME, organism-based, Macaca fascicularis; design: time 0 - last, dose 5 mg/kg, route po; conditions: in vivo
[6] = Half life in cynomolgus monkey at 5 mg/kg, po by LC-MS/MS analysis; type: ADME, organism-based, Macaca fascicularis; conditions: in vivo
[7] = Oral bioavailability in cynomolgus monkey at 5 mg/kg by LC-MS/MS analysis; type: ADME, organism-based, Macaca fascicularis; conditions: in vivo
[8] = Intrinsic clearance in mouse liver microsomes by LC-MS/MS analysis; type: ADME, Microsome; conditions: read-out: CLH
Outline: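 Liver microsomes were incubated with the compound at 37 °C with NADPH as cofactor and sampled at 0, 5, 15, 30 and 60 min. Half-life (min) and in vitro CLint (mL min⁻¹ kg) were derived from these samples.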

Cytochrome P450 1A2 = target: T1, Cytochrome P450 1A2 (Homo sapiens, UniProt P05177); test: Inhibition of CYP1A2 in human liver microsomes by LC-MS/MS analysis; type: ADME, Microsome
T1 sequence (P05177 whole entry): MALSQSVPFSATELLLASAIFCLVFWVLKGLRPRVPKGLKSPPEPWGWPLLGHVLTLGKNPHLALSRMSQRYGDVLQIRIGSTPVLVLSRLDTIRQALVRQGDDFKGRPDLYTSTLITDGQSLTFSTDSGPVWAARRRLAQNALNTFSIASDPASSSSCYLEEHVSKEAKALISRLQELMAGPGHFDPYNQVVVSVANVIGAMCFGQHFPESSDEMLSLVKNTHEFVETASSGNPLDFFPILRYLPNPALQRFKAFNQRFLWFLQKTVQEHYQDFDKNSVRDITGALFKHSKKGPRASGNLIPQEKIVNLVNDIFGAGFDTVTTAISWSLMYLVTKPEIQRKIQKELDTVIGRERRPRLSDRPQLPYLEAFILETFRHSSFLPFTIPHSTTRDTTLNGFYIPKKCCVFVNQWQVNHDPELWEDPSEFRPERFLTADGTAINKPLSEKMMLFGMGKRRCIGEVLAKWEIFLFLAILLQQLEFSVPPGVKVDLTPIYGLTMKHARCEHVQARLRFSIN
Outline: (§2)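 Human microsomes incubated with CYP-specific substrates (1A2, 2C9, 2C19, 2D6, 3A4) and test compound at 0.0–10 μM; IC50 determined.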

Cytochrome P450 2D6 = Cytochrome P450 2D6 (Homo sapiens, UniProt P10635); test: Inhibition of CYP2D6 in human liver microsomes by LC-MS/MS analysis; type: ADME, Microsome; outline: as §2
[9] = target: Voltage-gated inwardly rectifying potassium channel KCNH2 (Homo sapiens, UniProt Q12809); test: Inhibition of human ERG stably expressed in CHO cells by automated Qpatch clamp method; type: toxicity, cell-based
Outline: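 CHO cell line stably transfected with hERG cDNA expressing hERG channels; channel inhibition measured, IC50 reported.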

[10] = Mutagenecity in Salmonella typhimurium TA100 at 7.8 to 1000 ug measured after 2 to 3 days by mini-Ames test; type: toxicity, Salmonella enterica subsp. enterica serovar Typhimurium; conditions: dose lower 7.8 µg, time lower 2 day, dose upper 1000 µg, time upper 3 day
Outline: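 Bacterial reverse mutation assay scoring reverse gene mutations at the histidine locus in Salmonella typhimurium strains TA98 and TA100.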

Chain of Cytochrome P450 2D6 (P10635 whole entry): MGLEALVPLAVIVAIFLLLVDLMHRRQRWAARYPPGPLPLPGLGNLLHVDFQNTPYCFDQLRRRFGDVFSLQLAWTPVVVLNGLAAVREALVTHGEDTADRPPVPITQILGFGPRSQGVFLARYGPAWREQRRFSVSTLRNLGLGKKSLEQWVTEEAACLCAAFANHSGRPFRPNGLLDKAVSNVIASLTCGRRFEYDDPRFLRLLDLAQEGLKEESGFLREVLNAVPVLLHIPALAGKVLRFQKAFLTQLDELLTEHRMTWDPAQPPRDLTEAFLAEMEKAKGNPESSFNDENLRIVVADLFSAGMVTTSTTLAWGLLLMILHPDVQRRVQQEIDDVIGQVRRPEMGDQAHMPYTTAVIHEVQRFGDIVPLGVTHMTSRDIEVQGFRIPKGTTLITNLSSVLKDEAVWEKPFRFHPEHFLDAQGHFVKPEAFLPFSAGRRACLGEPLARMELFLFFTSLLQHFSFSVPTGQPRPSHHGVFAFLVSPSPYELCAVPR
Chain of Voltage-gated inwardly rectifying potassium channel KCNH2 (Q12809 whole entry): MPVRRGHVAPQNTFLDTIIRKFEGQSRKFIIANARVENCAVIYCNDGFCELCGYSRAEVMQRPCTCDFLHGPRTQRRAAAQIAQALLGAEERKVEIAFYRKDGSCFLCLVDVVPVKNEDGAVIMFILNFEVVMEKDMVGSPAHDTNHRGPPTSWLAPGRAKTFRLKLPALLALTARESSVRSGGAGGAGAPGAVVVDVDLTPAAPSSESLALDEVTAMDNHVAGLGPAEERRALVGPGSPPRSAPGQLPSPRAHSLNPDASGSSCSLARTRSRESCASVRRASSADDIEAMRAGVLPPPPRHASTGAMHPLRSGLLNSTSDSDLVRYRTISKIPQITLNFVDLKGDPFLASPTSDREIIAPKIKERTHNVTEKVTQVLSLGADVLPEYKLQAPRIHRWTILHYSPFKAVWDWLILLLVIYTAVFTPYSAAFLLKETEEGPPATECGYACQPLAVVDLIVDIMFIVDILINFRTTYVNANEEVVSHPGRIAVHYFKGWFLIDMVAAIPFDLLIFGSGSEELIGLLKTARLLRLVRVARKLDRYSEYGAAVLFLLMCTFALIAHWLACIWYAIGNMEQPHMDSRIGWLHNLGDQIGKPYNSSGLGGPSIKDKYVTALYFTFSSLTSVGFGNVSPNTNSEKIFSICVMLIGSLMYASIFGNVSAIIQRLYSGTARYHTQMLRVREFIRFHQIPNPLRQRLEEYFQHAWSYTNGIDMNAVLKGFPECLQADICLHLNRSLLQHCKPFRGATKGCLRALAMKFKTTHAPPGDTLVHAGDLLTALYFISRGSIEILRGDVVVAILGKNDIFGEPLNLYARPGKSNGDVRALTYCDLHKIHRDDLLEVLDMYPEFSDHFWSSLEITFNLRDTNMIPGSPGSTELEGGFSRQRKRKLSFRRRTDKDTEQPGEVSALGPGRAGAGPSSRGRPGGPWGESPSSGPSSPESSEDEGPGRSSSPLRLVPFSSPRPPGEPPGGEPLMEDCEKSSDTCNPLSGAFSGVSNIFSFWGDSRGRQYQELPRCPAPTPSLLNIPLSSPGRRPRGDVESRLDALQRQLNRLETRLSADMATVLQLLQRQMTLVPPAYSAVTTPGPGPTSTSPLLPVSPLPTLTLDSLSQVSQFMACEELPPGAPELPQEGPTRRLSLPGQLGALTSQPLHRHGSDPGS

SMILES: Cc1cc(=O)n(-c2ccc(N3CCC(Cc4ccc(Cl)c(F)c4)CC3)c(Cl)c2)c(C)n1
- half-life [1]: 26 h
- AUC(0-inf) [2]: 7980 ng·h/mL
- half-life [3]: 27 h
- bioavailability [4]: 15%
- AUC(0-t) [5]: 12900 ng·h/mL
- half-life [6]: 14 h
- bioavailability [7]: 72%
- CLint scaled [8]: 77 mL/min/kg
- IC50 (Cytochrome P450 1A2): > 10 µM
- IC50 (Cytochrome P450 2D6): > 10 µM
- IC50 [9]: > 30 µM
- Activity [10]: Non-Toxic

From ChEMBL document CHEMBL5136958, “The development of HEC-866 and its analogues for the treatment of idiopathic pulmonary fibrosis” (RSC Med Chem, 2021)
